Test results as given in ChEMBL document CHEMBL3272255, “Substituted alpah-methylbenzyl and tricyclic arylalkyl lactamimides as inhibitors of blood platelet aggregation” (J Med Chem, 1976).

Columns and labels:
Cavia porcellus [1] = test: Antiplatelet activity in guinea pig assessed as inhibition of 0.8 ug/ml ADP-induced platelet aggregation measured as area between aggregation curve and baseline transmittance at 10 mg/kg, po for 4 days measured at 2 hrs post last dose by aggregometric analysis relative to control; format: functional
Summary of the method: (§1)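 Guinea pigs were dosed by stomach tube at the stated dose daily for 4 days, with an untreated control group kept in parallel. Blood was taken by heart puncture 2 h after the last dose, and citrated PRP was isolated and adjusted. ADP was added in vitro. Total response was the area between the aggregation curve and baseline transmittance over 5 min, measured by planimeter. Percent inhibition came from group-average total response, treated vs control.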

Cavia porcellus [2] = test: Antiplatelet activity in guinea pig assessed as inhibition of 0.45 ug/ml ADP-induced platelet aggregation measured as change in light transmittance at 30 mg/kg, po for 4 days measured at 2 hrs post last dose by aggregometric analysis relative to control; format: functional
Summary of the method: (§2)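 Dosing was oral by stomach tube for 4 days, alongside an untreated control group. Blood was drawn by heart puncture 2 h after the final dose, then citrated PRP was isolated and adjusted for aggregometry. ADP was added in vitro at the stated concentration. The read-out was the maximum increase in light transmittance (ΔT); group means were compared, treated vs control.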

Cavia porcellus [3] = test: Antiplatelet activity in guinea pig assessed as inhibition of 0.45 ug/ml ADP-induced platelet aggregation measured as area between aggregation curve and baseline transmittance at 30 mg/kg, po for 4 days measured at 2 hrs post last dose by aggregometric analysis relative to control; format: functional; summary of the method: as §1
Cavia porcellus [4] = test: Antiplatelet activity in guinea pig assessed as inhibition of 0.8 ug/ml ADP-induced platelet aggregation measured as area between aggregation curve and baseline transmittance at 100 mg/kg, po for 1 day by aggregometric analysis relative to control; format: functional; settings: 24 h
Cavia porcellus [5] = test: Antiplatelet activity in guinea pig assessed as 0.45 ug/ml ADP-induced platelet aggregation measured as change in light transmittance at 100 mg/kg, po for 1 day by aggregometric analysis; settings: 24 h
Cavia porcellus [6] = test: Antiplatelet activity in guinea pig assessed as inhibition of 0.4 ug/ml ADP-induced platelet aggregation measured as area between aggregation curve and baseline transmittance at 10 mg/kg, po for 4 days measured at 2 hrs post last dose by aggregometric analysis relative to control; format: functional; summary of the method: as §1
Cavia porcellus [7] = test: Antiplatelet activity in guinea pig assessed as inhibition of 0.8 ug/ml ADP-induced platelet aggregation measured as change in light transmittance at 100 mg/kg, po for 1 day by aggregometric analysis relative to control; format: functional; settings: 24 h
Cavia porcellus [8] = test: Antiplatelet activity in guinea pig assessed as inhibition of 0.4 ug/ml ADP-induced platelet aggregation measured as change in light transmittance at 10 mg/kg, po for 4 days measured at 2 hrs post last dose by aggregometric analysis relative to control; format: functional; summary of the method: as §2
[9] = Antiplatelet activity in human platelet rich plasma assessed as inhibition of ADP-induced platelet aggregation at 30 ug/ml after 20 mins by aggregometric analysis relative to control; format: functional
Summary of the method: (§3)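 Human blood came from fasting donors who had taken no drugs for 5 days. It was citrated 1:9 with 3.8% sodium citrate. PRP was prepared at 100g for 10 min and PPP at 1500g for 15 min, and PRP was diluted with autologous PPP to 400000 platelets/mm³. Compound or saline control was incubated 20 min at 37°, then ADP was added at 2 μg/ml final. Percent inhibition was calculated from maximal ΔT, test vs control.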

Cavia porcellus [10] = test: Antiplatelet activity in guinea pig assessed as inhibition of 0.35 ug/ml ADP-induced platelet aggregation measured as change in light transmittance at 30 mg/kg, po for 4 days measured at 2 hrs post last dose by aggregometric analysis relative to control; format: functional; summary of the method: as §2
[11] = Antiplatelet activity in human platelet rich plasma assessed as platelet factor-3 release at 300 ug/ml after 20 mins relative to control
Cavia porcellus [12] = test: Antiplatelet activity in guinea pig assessed as inhibition of 0.8 ug/ml ADP-induced platelet aggregation measured as area between aggregation curve and baseline transmittance at 100 mg/kg, po for 4 days measured at 2 hrs post last dose by aggregometric analysis relative to control; format: functional; summary of the method: as §1
Cavia porcellus [13] = test: Antiplatelet activity in guinea pig assessed as inhibition of 0.8 ug/ml ADP-induced platelet aggregation measured as change in light transmittance at 30 mg/kg, po for 4 days measured at 2 hrs post last dose by aggregometric analysis relative to control; format: functional; summary of the method: as §2
Cavia porcellus [14] = test: Antiplatelet activity in guinea pig assessed as inhibition of 0.45 ug/ml ADP-induced platelet aggregation measured as area between aggregation curve and baseline transmittance at 100 mg/kg, po for 4 days measured at 2 hrs post last dose by aggregometric analysis relative to control; format: functional; summary of the method: as §1
Cavia porcellus [15] = test: Antiplatelet activity in guinea pig assessed as inhibition of 0.8 ug/ml ADP-induced platelet aggregation measured as area between aggregation curve and baseline transmittance at 30 mg/kg, po for 4 days measured at 2 hrs post last dose by aggregometric analysis relative to control; format: functional; summary of the method: as §1
Cavia porcellus [16] = test: Antiplatelet activity in guinea pig assessed as inhibition of 0.8 ug/ml ADP-induced platelet aggregation measured as change in light transmittance at 100 mg/kg, po for 4 days measured at 2 hrs post last dose by aggregometric analysis relative to control; format: functional; summary of the method: as §2
Cavia porcellus [17] = test: Toxicity in guinea pig assessed as mortality at 300 mg/kg, po measured after third dose; format: organism-based; set-up: dose 300 mg/kg, route oral; settings: in vivo
Cavia porcellus [18] = test: Antiplatelet activity in guinea pig assessed as inhibition of 0.8 ug/ml ADP-induced platelet aggregation measured as change in light transmittance at 10 mg/kg, po for 4 days measured at 2 hrs post last dose by aggregometric analysis relative to control; format: functional; summary of the method: as §2
Cavia porcellus [19] = test: Antiplatelet activity in guinea pig assessed as inhibition of 0.45 ug/ml ADP-induced platelet aggregation measured as area between aggregation curve and baseline transmittance at 100 mg/kg, po for 1 day by aggregometric analysis relative to control; format: functional; settings: 24 h
[20] = Antiplatelet activity in human platelet rich plasma assessed as inhibition of ADP-induced platelet aggregation at 100 ug/ml after 20 mins by aggregometric analysis relative to control; format: functional; summary of the method: as §3
Cavia porcellus [21] = test: Antiplatelet activity in guinea pig assessed as inhibition of 0.25 ug/ml ADP-induced platelet aggregation measured as change in light transmittance at 30 mg/kg, po for 4 days measured at 2 hrs post last dose by aggregometric analysis relative to control; format: functional; summary of the method: as §2
[22] = Antiplatelet activity in human platelet rich plasma assessed as inhibition of ADP-induced platelet aggregation at 10 ug/ml after 20 mins by aggregometric analysis relative to control; format: functional; summary of the method: as §3
Cavia porcellus [23] = test: Antiplatelet activity in guinea pig assessed as 0.45 ug/ml ADP-induced platelet aggregation measured as change in light transmittance at 100 mg/kg, po for 4 days measured at 2 hrs post last dose by aggregometric analysis
Cavia porcellus [24] = test: Antiplatelet activity in guinea pig assessed as inhibition of 0.25 ug/ml ADP-induced platelet aggregation measured as area between aggregation curve and baseline transmittance at 30 mg/kg, po for 4 days measured at 2 hrs post last dose by aggregometric analysis relative to control; format: functional; summary of the method: as §1
Cavia porcellus [25] = test: Antiplatelet activity in guinea pig assessed as inhibition of 0.35 ug/ml ADP-induced platelet aggregation measured as area between aggregation curve and baseline transmittance at 30 mg/kg, po for 4 days measured at 2 hrs post last dose by aggregometric analysis relative to control; format: functional; summary of the method: as §1

CCCC(C/N=C1/CCCCCN1)(c1ccccc1)c1ccccc1.Cl
inhibition in vivo at 10 mg/kg (Cavia porcellus [1]): 26%
ΔT % at 30 mg/kg (Cavia porcellus [2]): 19.7%
inhibition in vivo at 30 mg/kg (Cavia porcellus [3]): 18%
inhibition in vivo at 100 mg/kg (Cavia porcellus [4]): 12%
ΔT % at 100 mg/kg (Cavia porcellus [5]): 21.4%
inhibition in vivo at 10 mg/kg (Cavia porcellus [6]): 21%
ΔT % at 100 mg/kg (Cavia porcellus [7]): 36%
ΔT % at 10 mg/kg (Cavia porcellus [8]): 14.6%
inhibition at 30 µg/mL [9]: 57%
ΔT % at 30 mg/kg (Cavia porcellus [10]): 24.8%
%max [11]: 0.13%
inhibition in vivo at 100 mg/kg (Cavia porcellus [12]): 20%
ΔT % at 30 mg/kg (Cavia porcellus [13]): 35.3%
inhibition in vivo at 100 mg/kg (Cavia porcellus [14]): 70%
inhibition in vivo at 30 mg/kg (Cavia porcellus [15]): 14%
ΔT % at 100 mg/kg (Cavia porcellus [16]): 62.7%
Activity (Cavia porcellus [17]): Toxic
ΔT % at 10 mg/kg (Cavia porcellus [18]): 35.2%
inhibition in vivo at 100 mg/kg (Cavia porcellus [19]): 13%
inhibition at 100 µg/mL [20]: 100%
ΔT % at 30 mg/kg (Cavia porcellus [21]): 21.2%
inhibition at 10 µg/mL [22]: 1%
ΔT % at 100 mg/kg (Cavia porcellus [23]): 34.3%
inhibition in vivo at 30 mg/kg (Cavia porcellus [24]): 63%
inhibition in vivo at 30 mg/kg (Cavia porcellus [25]): 55%
